Results pooled from the literature.
Target: Dual specificity tyrosine-phosphorylation-regulated kinase 1A (DYRK1A, Homo sapiens, UniProt Q13627)
Method: competition with immobilised ligand

| Structure (SMILES) | effect on | tested at | remaining binding [%] |
| --- | --- | --- | --- |
| O=C(NCC1CCOCC1)c1n[nH]cc1NC(=O)c1c(F)cccc1F | binding | 1 µM | 0.4 |
| CCOCCn1cc(C(=O)Nc2ccc(-n3nc(-c4cccnc4)cc3C(F)(F)F)cn2)ccc1=O | cell-free assay | 1 µM | 77 |
| COc1ncc2cc3ccccc3nc2c1C#N | cell-free assay | 5 µM | 74 |
| O=C(NCCCN1CCOCC1)c1ccc(Nc2nccc(-c3cc4ccccc4s3)n2)cc1 | binding | 1 µM | 41 |
| COc1cnc(Nc2cccc(S(N)(=O)=O)c2)nc1N1CCN(c2ccccc2)CC1 | binding | 1 µM | 76 |
| COC(=O)Nc1nc2ccc(C(=O)c3ccccc3)cc2[nH]1 | cell-free assay | 10 µM | 34 |
| COc1ccc2c(c1)O[C@@H](c1ccc(OC)c(OC)c1)C[C@H]2NC(=O)C1(c2ccc3c(c2)OC(F)(F)O3)CC1 | cell-free assay | 1 µM | 80 |
| O=C(c1ccc(Nc2ncc(Cl)c(-c3ccc(Cl)s3)n2)cc1)N1CCC(N2CCCC2)CC1 | binding | 1 µM | 1.8 |
| CCN1CCN(Cc2ccc(C(=O)Nc3ccc(C)c(Oc4ccc5c(c4)CC(=O)N5)c3)cc2C(F)(F)F)CC1 | binding | 1 µM | 96 |
| CN([C@@H]1CCc2c(CC(=O)O)c3ccccc3n2C1)S(=O)(=O)c1ccc(F)cc1 | cell-free assay | 1 µM | 69 |
| C=CC(=O)N1CCC(C(=O)NCC(=O)N2CCN(c3nc(-c4cnc(N)nc4C(F)F)nc(N4CCOCC4)n3)CC2)CC1 | binding | 1 µM | 94 |
| O=C(c1ccc(Nc2nccc(-c3cc4ccccc4s3)n2)cc1)N1CCC(N2CCCC2)CC1 | binding | 1 µM | 68 |
| Cc1noc([C@H]2C[C@@H](c3ccc(C(F)(F)F)cc3)CN(C(=O)N3CCS(=O)(=O)C3)C2)n1 | cell-free assay | 1 µM | 100 |
| COc1cnc(Nc2cccc(S(N)(=O)=O)c2)nc1N1CCN(c2ccccc2)C(=O)C1 | binding | 1 µM | 91 |
